System: U2OS
Test: Multiplex assay against U2OS
Format: toxicity, cell-based
Settings: human
How it was run: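 Cells were classed with CellPathfinder machine-learning gating, first as Hoechst high-intensity objects or normal cells, then (normal cells) as healthy, pyknosed or fragmented nuclei, and finally (pyknosed cells) as mitotic or apoptotic. Staining of live cells at seeding used Hoechst33342, BioTracker Green Microtubule Cytoskeleton Dye, MitoTracker Red and Annexin V Alexa Fluor 680, with imaging on a CQ1 microscope at 37°C and 5% CO2 after compound addition. Tubulin, mitochondrial-mass and membrane-permeability phenotypes are per cents of healthy-nucleus cells.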

[1] = 12 h, 1 µM, compound concentration 1 uM, replicate 1
[2] = 12 h, 1 µM, compound concentration 1 uM, replicate 2
[3] = 12 h, 10 µM, compound concentration 10 uM, replicate 1
[4] = 12 h, 10 µM, compound concentration 10 uM, replicate 2
[5] = 24 h, 1 µM, compound concentration 1 uM, replicate 1
[6] = 24 h, 1 µM, compound concentration 1 uM, replicate 2
[7] = 24 h, 10 µM, compound concentration 10 uM, replicate 1
[8] = 24 h, 10 µM, compound concentration 10 uM, replicate 2
[9] = 48 h, 1 µM, compound concentration 1 uM, replicate 1
[10] = 48 h, 1 µM, compound concentration 1 uM, replicate 2
[11] = 48 h, 10 µM, compound concentration 10 uM, replicate 1
[12] = 48 h, 10 µM, compound concentration 10 uM, replicate 2

`CN(c1cc(C(F)(F)F)nc(OCCC(=O)O)n1)c1cccc2c1CCC2` was tested, and the “Population Apoptotic (%)” value [1] was 33%, the “Population Fragmented Nuclei (%)” value [1] was 24% and the “Population Healthy Nuclei (%)” value [1] was 64%. The “Population Hoechst High Intensity Objects (%)” value [1] was 11%, the “Population Membrane Permeable-Phenotype (%)” value [1] was 8% and the “Population Mitochondria Different-Phenotype (%)” value [1] was 12%. For the same compound, the “Population Mitotic Cells (%)” value [1] was 66%, the “Population Normal (%)” value [1] was 88% and the “Population Pyknosed Nuclei (%)” value [1] was 11%. For the same compound, the “Population Tubulin-Different-Phenotype (%)” value [1] was 10%, the “Total Cell Count” value [1] was 191 and the “Population Apoptotic (%)” value [2] was 0%. For the same compound, the “Population Fragmented Nuclei (%)” value [2] was 9%, the “Population Healthy Nuclei (%)” value [2] was 80% and the “Population Hoechst High Intensity Objects (%)” value [2] was 12%. The “Population Membrane Permeable-Phenotype (%)” value [2] was 4%, the “Population Mitochondria Different-Phenotype (%)” value [2] was 20% and the “Population Mitotic Cells (%)” value [2] was 100%. The “Population Normal (%)” value [2] was 87%, the “Population Pyknosed Nuclei (%)” value [2] was 9% and the “Population Tubulin-Different-Phenotype (%)” value [2] was 28%. The “Total Cell Count” value [2] was 65, the “Population Apoptotic (%)” value [3] was 23% and the “Population Fragmented Nuclei (%)” value [3] was 11%. For the same compound, the “Population Healthy Nuclei (%)” value [3] was 77%, the “Population Hoechst High Intensity Objects (%)” value [3] was 5% and the “Population Membrane Permeable-Phenotype (%)” value [3] was 9%. The “Population Mitochondria Different-Phenotype (%)” value [3] was 13%, the “Population Mitotic Cells (%)” value [3] was 76% and the “Population Normal (%)” value [3] was 94%. The “Population Pyknosed Nuclei (%)” value [3] was 11%, the “Population Tubulin-Different-Phenotype (%)” value [3] was 15% and the “Total Cell Count” value [3] was 149. For the same compound, the “Population Apoptotic (%)” value [4] was 0%, the “Population Fragmented Nuclei (%)” value [4] was 13% and the “Population Healthy Nuclei (%)” value [4] was 86%. The “Population Hoechst High Intensity Objects (%)” value [4] was 14%, the “Population Membrane Permeable-Phenotype (%)” value [4] was 4% and the “Population Mitochondria Different-Phenotype (%)” value [4] was 10%. For the same compound, the “Population Mitotic Cells (%)” value [4] was 0%, the “Population Normal (%)” value [4] was 85% and the “Population Pyknosed Nuclei (%)” value [4] was 0%. For the same compound, the “Population Tubulin-Different-Phenotype (%)” value [4] was 30%, the “Total Cell Count” value [4] was 71 and the “Population Apoptotic (%)” value [5] was 40%. The “Population Fragmented Nuclei (%)” value [5] was 16%, the “Population Healthy Nuclei (%)” value [5] was 77% and the “Population Hoechst High Intensity Objects (%)” value [5] was 7%. The “Population Membrane Permeable-Phenotype (%)” value [5] was 6%, the “Population Mitochondria Different-Phenotype (%)” value [5] was 10% and the “Population Mitotic Cells (%)” value [5] was 60%. For the same compound, the “Population Normal (%)” value [5] was 92%, the “Population Pyknosed Nuclei (%)” value [5] was 6% and the “Population Tubulin-Different-Phenotype (%)” value [5] was 5%. The “Total Cell Count” value [5] was 200, the “Population Apoptotic (%)” value [6] was 0% and the “Population Fragmented Nuclei (%)” value [6] was 4%. The “Population Healthy Nuclei (%)” value [6] was 95%, the “Population Hoechst High Intensity Objects (%)” value [6] was 8% and the “Population Membrane Permeable-Phenotype (%)” value [6] was 2%. The “Population Mitochondria Different-Phenotype (%)” value [6] was 13%, the “Population Mitotic Cells (%)” value [6] was 0% and the “Population Normal (%)” value [6] was 91%. The “Population Pyknosed Nuclei (%)” value [6] was 0%, the “Population Tubulin-Different-Phenotype (%)” value [6] was 30% and the “Total Cell Count” value [6] was 68. For the same compound, the “Population Apoptotic (%)” value [7] was 52%, the “Population Fragmented Nuclei (%)” value [7] was 8% and the “Population Healthy Nuclei (%)” value [7] was 84%. The “Population Hoechst High Intensity Objects (%)” value [7] was 3%, the “Population Membrane Permeable-Phenotype (%)” value [7] was 5% and the “Population Mitochondria Different-Phenotype (%)” value [7] was 10%. For the same compound, the “Population Mitotic Cells (%)” value [7] was 47%, the “Population Normal (%)” value [7] was 96% and the “Population Pyknosed Nuclei (%)” value [7] was 7%. The “Population Tubulin-Different-Phenotype (%)” value [7] was 14%, the “Total Cell Count” value [7] was 176 and the “Population Apoptotic (%)” value [8] was 0%. The “Population Fragmented Nuclei (%)” value [8] was 13%, the “Population Healthy Nuclei (%)” value [8] was 81% and the “Population Hoechst High Intensity Objects (%)” value [8] was 13%. For the same compound, the “Population Membrane Permeable-Phenotype (%)” value [8] was 3%, the “Population Mitochondria Different-Phenotype (%)” value [8] was 13% and the “Population Mitotic Cells (%)” value [8] was 100%. The “Population Normal (%)” value [8] was 86%, the “Population Pyknosed Nuclei (%)” value [8] was 5% and the “Population Tubulin-Different-Phenotype (%)” value [8] was 44%. The “Total Cell Count” value [8] was 79, the “Population Apoptotic (%)” value [9] was 43% and the “Population Fragmented Nuclei (%)” value [9] was 7%. For the same compound, the “Population Healthy Nuclei (%)” value [9] was 86%, the “Population Hoechst High Intensity Objects (%)” value [9] was 5% and the “Population Membrane Permeable-Phenotype (%)” value [9] was 4%. For the same compound, the “Population Mitotic Cells (%)” value [9] was 56%, the “Population Normal (%)” value [9] was 94% and the “Population Pyknosed Nuclei (%)” value [9] was 6%. The “Population Tubulin-Different-Phenotype (%)” value [9] was 8%, the “Total Cell Count” value [9] was 200 and the “Population Apoptotic (%)” value [10] was 40%. The “Population Fragmented Nuclei (%)” value [10] was 6%, the “Population Healthy Nuclei (%)” value [10] was 88% and the “Population Hoechst High Intensity Objects (%)” value [10] was 6%. For the same compound, the “Population Membrane Permeable-Phenotype (%)” value [10] was 5%, the “Population Mitochondria Different-Phenotype (%)” value [10] was 15% and the “Population Mitotic Cells (%)” value [10] was 60%. The “Population Normal (%)” value [10] was 93%, the “Population Pyknosed Nuclei (%)” value [10] was 4% and the “Population Tubulin-Different-Phenotype (%)” value [10] was 24%. For the same compound, the “Total Cell Count” value [10] was 81, the “Population Apoptotic (%)” value [11] was 50% and the “Population Fragmented Nuclei (%)” value [11] was 5%. The “Population Healthy Nuclei (%)” value [11] was 89%, the “Population Hoechst High Intensity Objects (%)” value [11] was 2% and the “Population Membrane Permeable-Phenotype (%)” value [11] was 2%. For the same compound, the “Population Mitochondria Different-Phenotype (%)” value [11] was 9%, the “Population Mitotic Cells (%)” value [11] was 50% and the “Population Normal (%)” value [11] was 97%. For the same compound, the “Population Pyknosed Nuclei (%)” value [11] was 4%, the “Population Tubulin-Different-Phenotype (%)” value [11] was 15% and the “Total Cell Count” value [11] was 251. For the same compound, the “Population Apoptotic (%)” value [12] was 20%, the “Population Fragmented Nuclei (%)” value [12] was 8% and the “Population Healthy Nuclei (%)” value [12] was 87%. The “Population Hoechst High Intensity Objects (%)” value [12] was 6%, the “Population Membrane Permeable-Phenotype (%)” value [12] was 1% and the “Population Mitochondria Different-Phenotype (%)” value [12] was 6%. For the same compound, the “Population Mitotic Cells (%)” value [12] was 80%, the “Population Normal (%)” value [12] was 93% and the “Population Pyknosed Nuclei (%)” value [12] was 3%. For the same compound, the “Population Tubulin-Different-Phenotype (%)” value [12] was 38% and the “Total Cell Count” value [12] was 113.

Reference: ChEMBL document CHEMBL4689842, “EUbOPEN Chemogenomics Library wave 1” (2021)
